Structures are written as SMILES.

In ChEMBL document CHEMBL1122780, “Trequinsin, a potent new antihypertensive vasodilator in the series of 2-(arylimino)-3-alkyl-9,10-dimethoxy-3,4,6,7-tetrahydro-2H-py rim ido [6,1-a]isoquinolin-4-ones” (J Med Chem, 1984) one finds ED25, Delta blood pressure and LD50 data, which are given here for 43 compounds.

The subject of series [1] is Felis catus. Nature of the series: Dose estimated to produce 25 mm Hg fall in mean systemic blood pressure of anesthetized cat at 10 min after administration. It counts as functional.
Series [2] has as its system Rattus norvegicus. Briefly: Difference in systolic blood pressure of SH rats observed prior to the first application and 2 hr after the fifth application at the oral dose of 10 mg/kg was expressed as Delta BP. It counts as functional, Artery. The gist of the method:
(§1)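 Male spontaneously hypertensive rats (Wistar–Okamoto, 250–300 g, 12–16 weeks), conscious. Dosed orally once daily for 5 days in 0.9% NaCl or 0.5% carboxymethylcellulose (10 mL/kg); vehicle control group. Rats warmed at 37–38 °C for 10 min, then systolic pressure taken by tail-cuff (piezoelectric pulse detection). ΔBP = pre-first-dose minus 2 h after fifth dose; mean ± SEM, six animals.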

The nature of series [3]: Compound was tested for toxicity in mice after intraperitoneal administration. The class given is organism-based. The conditions noted are these: mouse, in vivo, ip. The gist of the method: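 Mice (18–22 g), either sex. Compound dissolved in distilled water or suspended in 0.5% (carboxymethyl)cellulose and given ip at 10, 30, 100, 300 and 1000 mg/kg, 1 mL/100 g body weight. Animals observed for 48 h; approximate LD50 calculated by the Campbell and Richter method.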

The subject of series [4] is Rattus norvegicus. Nature of the series: Difference in systolic blood pressure of SH rats observed prior to the first application and 2 hr after the fifth application at the oral dose of 5 mg/kg was expressed as Delta BP. The class given is functional, Artery. The gist of the method:
as §1

The subject of series [5] is Felis catus. Briefly: Blood pressure lowering activity in anesthetized cats after intravenous administration of […] of compound. It counts as functional.
For series [6], the system named is Rattus norvegicus. Briefly: Difference in systolic blood pressure of SH rats observed prior to the first application and 2 hr after the fifth application at the oral dose of 25 mg/kg was expressed as Delta BP. The class given is functional, Artery. A digest of the protocol: as §1
Series [7] has as its system Rattus norvegicus. Briefly: Delta BP refers to difference in systolic blood pressure of SH rats observed prior to the first application and 2 hr after the fifth application at the oral dose of 3 mg/kg. It counts as functional, Artery. The gist of the method:
as §1

Regarding `COc1cc2c(cc1OC)-c1cc(=Nc3c(F)cccc3F)n(C)c(=O)n1CC2`, the ED25 in the series with Felis catus [1] is 0.5 mg/kg. Also, the Delta blood pressure with Rattus norvegicus [2] is 0 mmHg.
As a reminder, the LD50 is the dose expected to kill half of the subjects tested. High values mean a less toxic substance, low ones a more toxic substance. With `COc1cc2c(cc1OC)-c1cc(N(C)c3c(C)cc(C)cc3C)nc(=O)n1CC2.Cl`, the ED25 in the series on Felis catus [1] and with Felis catus [5] was 0.03 mg/kg in each case. The compound further yielded an LD50 in series [3] of 27 mg/kg. Further, the Delta blood pressure with Rattus norvegicus [4] is listed as -45 mmHg.
For `CCc1cccc(C(C)C)c1Nc1cc2n(c(=O)n1)CCc1cc(OC)c(OC)cc1-2.Cl`, the ED25 in the series with Felis catus [1] was 3 mg/kg.
On to `COc1cc2c(cc1OC)-c1cc(Nc3cc(C)cc(C)c3)nc(=O)n1CC2`, for which, in the series on Felis catus [1], the ED25 was 3 mg/kg.
Same read-out and setting: the figure for `COc1cc2c(cc1OC)-c1cc(Nc3c(C)cccc3C(C)C)nc(=O)n1CC2.Cl` is 2.2 mg/kg; for `COc1cc2c(cc1OC)-c1cc(Nc3ccccc3C(=O)O)nc(=O)n1CC2` it is 50 mg/kg.
As for `Nc1cc(N2CCCCC2)nc(N)[n+]1[O-]` [MINOXIDIL], in the series on Felis catus [1], the ED25 was 1.2 mg/kg. Also, the Delta blood pressure with Rattus norvegicus [4] was -51.2 mmHg.
On to `COc1cc2c(cc1OC)-c1cc(Nc3ccc(O)cc3)nc(=O)n1CC2`, for which the ED25 in the series with Felis catus [1] was 10 mg/kg.
Consider `N/N=c1\[nH][nH]/c(=N\N)c2ccccc12` [DIHYDRALAZINE], for which the ED25 with Felis catus [1] is 1 mg/kg. For the same compound, in the series on Rattus norvegicus [4], the Delta blood pressure was -60 mmHg.
Regarding `CCOc1ccc(Nc2cc3n(c(=O)n2)CCc2cc(OC)c(OC)cc2-3)cc1.Cl`, the ED25 in the series on Felis catus [1] was 50 mg/kg.
`COc1cc2c(cc1OC)-c1cc(Nc3c(C)cccc3C(C)(C)C)nc(=O)n1CC2.Cl`: the ED25 with Felis catus [1] is 1.8 mg/kg. The Delta blood pressure in the series on Rattus norvegicus [6] is recorded as 0 mmHg.
`COc1cc2c(cc1OC)-c1cc(Nc3ccc(C)cc3C)nc(=O)n1CC2`: in the series with Felis catus [1], the ED25 was 1 mg/kg. The Delta blood pressure in the series on Rattus norvegicus [6] is on record as -41 mmHg.
Take `CCCCN(c1cc2n(c(=O)n1)CCc1cc(OC)c(OC)cc1-2)c1c(C)cc(C)cc1C`: the ED25 in the series with Felis catus [1] was 0.08 mg/kg.
For the compound `CCc1ccccc1Nc1cc2n(c(=O)n1)CCc1cc(OC)c(OC)cc1-2`, the ED25 in the series with Felis catus [1] is 10 mg/kg.
For `COc1cc2c(cc1OC)-c1cc(=Nc3ccc(C)cc3C)n(C)c(=O)n1CC2.Cl`, the ED25 in the series with Felis catus [1] is 10 mg/kg.
Regarding `COc1cc2c(cc1OC)-c1cc(Nc3ccccc3Cl)nc(=O)n1CC2.Cl`, the ED25 in the series with Felis catus [1] is 1.4 mg/kg. In the series with Rattus norvegicus [6], this compound showed a Delta blood pressure of 0 mmHg.
As to `COc1cc2c(cc1OC)-c1cc(N(CP(C)(C)=O)c3c(F)cccc3F)nc(=O)n1CC2`, the ED25 in the series with Felis catus [1] is 2.4 mg/kg. Further, the Delta blood pressure with Rattus norvegicus [6] was 0 mmHg.
On to `COc1cc2c(cc1OC)-c1cc(Nc3c(C)cccc3C)nc(=O)n1CC2`, for which the ED25 in the series with Felis catus [1] was 0.1 mg/kg. The Delta blood pressure in the series with Rattus norvegicus [4] is -27 mmHg.
For `CCn1c(=Nc2c(C)cc(C)cc2C)cc2n(c1=O)CCc1cc(OC)c(OC)cc1-2.Cl`, the ED25 is 0.1 mg/kg in the series with Felis catus [1] and 0.025 mg/kg in the series with Felis catus [5]. The compound further came in with an LD50 in series [3] of 65 mg/kg. The Delta blood pressure in the series with Rattus norvegicus [4] is on record as -20 mmHg.
The like results for `COc1cc2c(cc1OC)-c1cc(=Nc3c(C)cc(C)cc3C)n(CP(C)(C)=O)c(=O)n1CC2.Cl` were, in that order, 0.1 mg/kg, 0.5 mg/kg, 65 mg/kg and -33 mmHg.
Take `COc1cc2c(cc1OC)-c1cc(=Nc3c(Cl)cc(Cl)cc3Cl)n(C)c(=O)n1CC2`: the ED25 in the series with Felis catus [1] was 3 mg/kg. Further, the Delta blood pressure in the series on Rattus norvegicus [6] is recorded as -21 mmHg.
For `COc1cc2c(cc1OC)-c1cc(Nc3ccc(C)c(N)c3)nc(=O)n1CC2`, in the series on Felis catus [1], the ED25 was 2.4 mg/kg.
Consider `COc1cc2c(cc1OC)-c1cc(=Nc3c(C)cccc3C(C)C)n(C)c(=O)n1CC2.Cl`, for which, in the series on Felis catus [1], the ED25 is 1 mg/kg. In the series on Rattus norvegicus [4], this compound returned a Delta blood pressure of 0 mmHg.
Turning to `CCc1cccc(C(C)CC)c1N=c1cc2n(c(=O)n1C)CCc1cc(OC)c(OC)cc1-2.Cl` (centres undefined), the ED25 in the series with Felis catus [1] is 3.5 mg/kg. In addition, in the series with Rattus norvegicus [6], the Delta blood pressure is reported as -20 mmHg.
For `COc1cc2c(cc1OC)-c1cc(Nc3c(Cl)cccc3Cl)nc(=O)n1CC2`, the ED25 with Felis catus [1] was 2 mg/kg.
On to `COc1cc2c(cc1OC)-c1cc(=Nc3c(F)cccc3F)n(CP(C)(C)=O)c(=O)n1CC2.Cl`, for which the ED25 in the series with Felis catus [1] is 0.4 mg/kg. Moreover, the Delta blood pressure with Rattus norvegicus [6] is listed as 0 mmHg.
Take `COc1cc2c(cc1OC)-c1cc(Nc3ccc(Cl)cc3)nc(=O)n1CC2`: the ED25 with Felis catus [1] was 50 mg/kg.
Consider `COc1ccc(OC)c(Nc2cc3n(c(=O)n2)CCc2cc(OC)c(OC)cc2-3)c1`, for which the ED25 with Felis catus [1] was 50 mg/kg.
As for `COc1cc2c(cc1OC)-c1cc(Nc3ccc(Cl)cc3Cl)nc(=O)n1CC2`, the ED25 in the series on Felis catus [1] is 1 mg/kg. This compound had a Delta blood pressure in the series on Rattus norvegicus [6] of 0 mmHg.
Consider `COc1cc2c(cc1OC)-c1cc(=Nc3c(C)cccc3C)n(C)c(=O)n1CC2`, for which the ED25 in the series on Felis catus [1] was 3.5 mg/kg.
`CCN(c1cc2n(c(=O)n1)CCc1cc(OC)c(OC)cc1-2)c1c(C)cc(C)cc1C`: the ED25 was 0.025 mg/kg with Felis catus [1] and 0.1 mg/kg in the series on Felis catus [5]. In series [3], this compound yielded an LD50 of 65 mg/kg. Further, in the series with Rattus norvegicus [7], the Delta blood pressure is -13 mmHg.
With `COc1cc2c(cc1OC)-c1cc(=Nc3c(C)cc(C)cc3C)n(C(C)C)c(=O)n1CC2`, the ED25 in the series with Felis catus [1] is 0.1 mg/kg. In the series with Rattus norvegicus [2], the Delta blood pressure is -34 mmHg.
For `COc1cc2c(cc1OC)-c1cc(Nc3c(Cl)cc(Cl)cc3Cl)nc(=O)n1CC2.Cl`, in the series with Felis catus [1], the ED25 was 0.5 mg/kg.
In the case of `CCOc1ccccc1Nc1cc2n(c(=O)n1)CCc1cc(OC)c(OC)cc1-2.Cl`, the ED25 with Felis catus [1] was 1.2 mg/kg. For the same compound, in the series on Rattus norvegicus [6], the Delta blood pressure is reported as -27 mmHg.
Regarding `COc1cc(Nc2cc3n(c(=O)n2)CCc2cc(OC)c(OC)cc2-3)cc(OC)c1.Cl`, the ED25 with Felis catus [1] was 3.4 mg/kg.
As to `COc1cc2c(cc1OC)-c1cc(Nc3c(C)cc(C)cc3C)nc(=O)n1CC2.Cl`, the ED25 in the series with Felis catus [1] and in the series with Felis catus [5] was 0.2 mg/kg throughout. Moreover, the LD50 in series [3] came to 82.5 mg/kg. Further, the Delta blood pressure in the series with Rattus norvegicus [4] is on record as -37 mmHg.
For `COc1cc2c(cc1OC)-c1cc(Nc3cccc(C(F)(F)F)c3)nc(=O)n1CC2`, the ED25 in the series with Felis catus [1] is 2 mg/kg.
Consider `COc1cc2c(cc1OC)-c1cc(N(C(C)=O)c3c(C)cc(C)cc3C)nc(=O)n1CC2`, for which the ED25 with Felis catus [1] and in the series on Felis catus [5] was 0.25 mg/kg each time. Further, in series [3], the LD50 came to 825 mg/kg. Besides, the Delta blood pressure in the series on Rattus norvegicus [2] is -24 mmHg.
`COc1cc2c(cc1OC)-c1cc(Nc3c(F)cccc3F)nc(=O)n1CC2`: in the series with Felis catus [1], the ED25 was 3.5 mg/kg. For the same compound, the Delta blood pressure with Rattus norvegicus [6] is 0 mmHg.
Consider `COc1cc2c(cc1OC)-c1cc(Nc3ccc(C)c(Cl)c3Cl)nc(=O)n1CC2.Cl`, for which the ED25 in the series on Felis catus [1] is 5 mg/kg. In addition, the Delta blood pressure in the series with Rattus norvegicus [6] is -19 mmHg.
`COc1cc2c(cc1OC)-c1cc(Nc3ccc(C)c(C)c3)nc(=O)n1CC2`: the ED25 in the series with Felis catus [1] is 10 mg/kg.
Consider `COc1cc2c(cc1OC)-c1cc(N(c3c(C)cc(C)cc3C)C(C)C)nc(=O)n1CC2`, for which, in the series with Felis catus [1], the ED25 was 0.5 mg/kg. The Delta blood pressure in the series on Rattus norvegicus [4] is -37 mmHg.
In the case of `COc1cc2c(cc1OC)-c1cc(Nc3cc(OC)c(OC)c(OC)c3)nc(=O)n1CC2.Cl`, in the series on Felis catus [1], the ED25 was 0.8 mg/kg.
